According to ChEMBL document CHEMBL4425095, “Novel Cephalosporins Selectively Active on Nonreplicating Mycobacterium tuberculosis” (J Med Chem, 2016):
≈ marks a conversion by molar mass, not a printed value.

Columns and labels:
Type in all cases: functional
[1] = system: Mycobacterium tuberculosis; assay: Antimycobacterial activity against non-replicating Mycobacterium tuberculosis mc2 6220 harboring panCD/lysA deletion mutant incubated for 7 days measured at OD580 = 0.1 by two-fold serial dilution method
How it was run: (§1)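 M. tuberculosis mc26220 washed twice in PBS-tyloxapol and resuspended in Sauton's-based nonreplicating medium (pH 5.0, butyrate 0.05%, BSA, tyloxapol, lysine, pantothenate, 0.5 mM NaNO2). Incubated at 1% O2, 5% CO2 with 2-fold serially diluted compound from DMSO. After 3 days, diluted 5-fold in fresh replicating medium for outgrowth at 20% O2. Reported as MIC90.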

[2] = system: Mycobacterium tuberculosis; assay: Antimycobacterial activity against replicating Mycobacterium tuberculosis mc2 6220 harboring panCD/lysA deletion mutant by two-fold serial dilution method
How it was run: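 M. tuberculosis mc26220 in replicating medium supplemented with glycerol (final 0.5%), OADC, casamino acids 0.05%, lysine 240 μg/mL and pantothenate 24 μg/mL. Exposed to 2-fold serially diluted compound from DMSO. OD580 read after 7 days at 20% O2, 5% CO2. Reported as MIC90.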

[3] = system: Mycobacterium tuberculosis; assay: Antimycobacterial activity against non-replicating Mycobacterium tuberculosis mc2 6220 harboring panCD/lysA deletion mutant incubated for 7 days measured at OD580 = 0.01 by two-fold serial dilution method; how it was run: as §1

Row | SMILES | MIC90 [1] [µg/mL] | MIC90 [2] [µg/mL] | MIC90 [3] [µg/mL]
1 | CCCc1noc(C2=C(C)CS[C@@H]3[C@H](NC(=O)Cc4ccccc4)C(=O)N23)n1 | 1.04 (≈ 2.61 µM) | >100 | 
2 | CCCc1noc(C2=C(C)CS[C@@H]3[C@H](NC(=O)CCc4ccc(Cl)cc4)C(=O)N23)n1 |  | >100 | 
3 | COC(=O)C1=C(C)CS[C@@H]2[C@H](NC(=O)CCc3ccccc3)C(=O)N12 | 1.27 (≈ 3.52 µM) | >100 | 10.4 (≈ 28.9 µM)
4 | COC(=O)C1=C(C)CS[C@@H]2[C@H](NC(=O)[C@H](NC(=O)OC(C)(C)C)c3ccccc3)C(=O)N12 | 18.07 (≈ 39.2 µM) | >100 | 16.51 (≈ 35.8 µM)
5 | CCOC(=O)C1=C(C)CS[C@@H]2[C@H](NC(=O)CCc3ccccc3)C(=O)N12 | 1.15 (≈ 3.07 µM) | >100 | 0.47 (≈ 1.26 µM)
6 | CCOC(=O)C1=C(C)CS[C@@H]2[C@H](NC(=O)COc3ccc(Cl)cc3)C(=O)N12 | 2.38 (≈ 5.79 µM) | >100 | 1.07 (≈ 2.6 µM)
7 | CCCCOC(=O)C1=C(C)CS[C@@H]2[C@H](NC(=O)CCc3ccc(Cl)cc3)C(=O)N12 | 1.24 (≈ 2.84 µM) | >100 | 0.72 (≈ 1.65 µM)
8 | CC1=C(c2nc(C)no2)N2C(=O)[C@@H](NC(=O)COc3ccccc3)[C@H]2SC1 | 1.85 (≈ 4.79 µM) | >100 | 0.88 (≈ 2.28 µM)
9 | CC1=C(C(=O)O)N2C(=O)[C@@H](NC(=O)CCc3ccc(Br)cc3)[C@H]2SC1 | >42.53 | 96.13 (≈ 226 µM) | >42.53
10 | CCSC(=O)N[C@@H]1C(=O)N2C(c3nc(C)no3)=C(C)CS[C@H]12 | 1.84 (≈ 5.4 µM) | >100 | 
11 | CCCCOC(=O)C1=C(C)CS[C@@H]2[C@H](NC(=O)CCc3ccc(OC)cc3)C(=O)N12 | 0.26 (≈ 0.601 µM) | >100 | 0.24 (≈ 0.555 µM)
12 | CCCCOC(=O)C1=C(C)CS[C@@H]2[C@H](NC(=O)COc3ccc(OC)cc3)C(=O)N12 | 1.12 (≈ 2.58 µM) | >100 | 0.71 (≈ 1.63 µM)
13 | CCCOC(=O)C1=C(C)CS[C@@H]2[C@H](NC(=O)CCc3ccccc3)C(=O)N12 | 1.24 (≈ 3.19 µM) | 53.64 (≈ 138 µM) | 0.6 (≈ 1.54 µM)
14 | COc1ccc(CCC(=O)N[C@@H]2C(=O)N3C(C(=O)OC4CCCC4)=C(C)CS[C@H]23)cc1 | 0.96 (≈ 2.16 µM) | 44.33 (≈ 99.7 µM) | 0.84 (≈ 1.89 µM)
15 | CC1=C(C(=O)O)N2C(=O)[C@@H](NC(=O)COc3ccccc3)[C@H]2SC1 | >34.84 | >100 | >34.84
16 | CC1=C(c2nc(C)no2)N2C(=O)[C@@H](NC(=O)COc3ccc(Cl)cc3)[C@H]2SC1 | 1.72 (≈ 4.09 µM) | >100 | 1.2 (≈ 2.85 µM)
17 | CC1=C(C(=O)O)N2C(=O)[C@@H](NC(=O)c3ccc(Cl)cc3)[C@H]2SC1 | >35.28 | >100 | >35.28
18 | COc1ccc(CC(=O)N[C@@H]2C(=O)N3C(c4nc(C)no4)=C(C)CS[C@H]23)cc1 | 3.25 (≈ 8.12 µM) | >100 | 
19 | CC1=C(c2nc(C)no2)N2C(=O)[C@@H](NC(=O)Cc3ccc(Cl)cc3)[C@H]2SC1 | 1.13 (≈ 2.79 µM) | >100 | 
20 | CCCc1noc(C2=C(C)CS[C@@H]3[C@H](NC(=O)CCc4ccccc4Cl)C(=O)N23)n1 | 1.27 (≈ 2.84 µM) | >100 | 0.52 (≈ 1.16 µM)
21 | CC1=C(C(=O)O/N=C(\C)N)N2C(=O)[C@@H](NC(=O)COc3ccccc3)[C@H]2SC1 | 8.12 (≈ 20.1 µM) | >100 | 5.6 (≈ 13.8 µM)
22 | CCCCOc1ccc(CCC(=O)N[C@@H]2C(=O)N3C(c4nc(CCC)no4)=C(C)CS[C@H]23)cc1 | 0.76 (≈ 1.57 µM) | >100 | 0.47 (≈ 0.97 µM)
23 | CCCc1noc(C2=C(C)CS[C@@H]3[C@H](NC(=O)c4ccc(Cl)cc4)C(=O)N23)n1 | 2.28 (≈ 5.44 µM) | >100 | 1.06 (≈ 2.53 µM)
24 | COC(=O)C1=C(C)CS[C@@H]2[C@H](NC(=O)COc3ccc(Cl)cc3)C(=O)N12 | 1.25 (≈ 3.15 µM) | >100 | 0.95 (≈ 2.39 µM)
25 | CCCc1noc(C2=C(C)CS[C@@H]3[C@H](NC(=O)Cc4ccc(OC)cc4)C(=O)N23)n1 | 0.77 (≈ 1.8 µM) | >100 | 
26 | C#CCNC(=O)C1=C(C)CS[C@@H]2[C@H](NC(=O)COc3ccccc3)C(=O)N12 | >38.54 | >100 | >38.54

Row | SMILES | MIC90 [1] [µg/mL] | MIC90 [2] [µg/mL] | MIC90 [3] [µg/mL]
27 | COC(=O)C1=C(C)CS[C@@H]2[C@H](NC(=O)COc3ccccc3)C(=O)N12 | 2.93 (≈ 8.08 µM) | >100 | 2.07 (≈ 5.71 µM)
28 | CCOC(=O)C1=C(C)CS[C@@H]2[C@H](NC(=O)COc3ccccc3)C(=O)N12 | 1.71 (≈ 4.54 µM) | 57.85 (≈ 154 µM) | 0.66 (≈ 1.75 µM)
29 | C=CC1=C(C(=O)O)N2C(=O)[C@@H](NC(=O)/C(=N\O)c3csc(N)n3)[C@H]2SC1 | >100 | 4.11 (≈ 10.4 µM) | 77.84 (≈ 197 µM)
30 | CCCc1noc(C2=C(C)CS[C@@H]3[C@H](NC(=O)Cc4ccc(C)cc4)C(=O)N23)n1 | 0.64 (≈ 1.55 µM) | >100 | 
31 | CCCOC(=O)C1=C(C)CS[C@@H]2[C@H](NC(=O)CCc3ccc(OC)cc3)C(=O)N12 | <0.2 | >100 | <0.2
32 | CC(=O)OCC1=C(C(=O)O)N2C(=O)[C@@H](NC(=O)Cc3cccs3)[C@H]2SC1 [CEPHALOTHIN] | >100 | >100 | 95.53 (≈ 241 µM)
33 | CC1=C(C(N)=O)N2C(=O)[C@@H](NC(=O)COc3ccccc3)[C@H]2SC1 | >100 | >100 | 59.68 (≈ 172 µM)
34 | CC1=C(c2nc(C)no2)N2C(=O)[C@@H](NC(=O)OCC(Cl)(Cl)Cl)[C@H]2SC1 | 0.92 (≈ 2.15 µM) | >100 | 0.46 (≈ 1.08 µM)
35 | COc1ccc(OCC(=O)N[C@@H]2C(=O)N3C(C(=O)OCc4ccccc4)=C(C)CS[C@H]23)cc1 | 2.53 (≈ 5.4 µM) | >100 | 1.54 (≈ 3.29 µM)
36 | CC1=C(C(=O)OCc2ccccc2)N2C(=O)[C@@H](NC(=O)COc3ccc(Cl)cc3)[C@H]2SC1 | 8.07 (≈ 17.1 µM) | >100 | 0.87 (≈ 1.84 µM)
37 | C#CCOC(=O)C1=C(C)CS[C@@H]2[C@H](NC(=O)COc3ccc(Cl)cc3)C(=O)N12 | 3.95 (≈ 9.39 µM) | >100 | 1.53 (≈ 3.64 µM)
38 | CC1=C(c2nc(C)no2)N2C(=O)[C@@H](NC(=O)[C@H](N)c3ccccc3)[C@H]2SC1 | 44.05 (≈ 114 µM) | >100 | 
39 | CC1=C(c2nc(C)no2)N2C(=O)[C@@H](NC(=O)Cc3ccc(Cl)c(Cl)c3)[C@H]2SC1 | 0.28 (≈ 0.637 µM) | >100 | 
40 | COc1ccc(CCC(=O)N[C@@H]2C(=O)N3C(C(=O)OCc4ccccc4)=C(C)CS[C@H]23)cc1 | 0.42 (≈ 0.9 µM) | >100 | 0.39 (≈ 0.836 µM)
41 | COc1ccc(CCC(=O)N[C@@H]2C(=O)N3C(C(=O)O)=C(C)CS[C@H]23)cc1 | >37.64 | >100 | >37.64
42 | CCCc1noc(C2=C(C)CS[C@@H]3[C@H](NC(=O)CCc4ccc(C)cc4)C(=O)N23)n1 | 2.32 (≈ 5.44 µM) | >100 | 0.98 (≈ 2.3 µM)
43 | CCOC(=O)C1=C(C)CS[C@@H]2[C@H](NC(=O)COc3ccc(OC)cc3)C(=O)N12 | 0.89 (≈ 2.19 µM) | 47.1 (≈ 116 µM) | 0.53 (≈ 1.3 µM)
44 | CC1=CS[C@@H]2[C@H](NC(=O)COc3ccccc3)C(=O)N2[C@H]1COS(=O)(=O)c1ccc(Br)cc1 | >55.34 | >83.24 | >55.34
45 | CCCCOC(=O)C1=C(C)CS[C@@H]2[C@H](NC(=O)CCc3ccccc3)C(=O)N12 | <0.24 | >100 | 0.21 (≈ 0.522 µM)
46 | CCCOC(=O)C1=C(C)CS[C@@H]2[C@H](NC(=O)COc3ccc(OC)cc3)C(=O)N12 | 0.81 (≈ 1.93 µM) | >100 | 0.39 (≈ 0.927 µM)
47 | COC(=O)C1=C(C)CS[C@@H]2[C@H](NC(=O)[C@H](N)c3ccccc3)C(=O)N12 | 61.78 (≈ 171 µM) | >100 | 
48 | CC1=C(c2nc(C)no2)N2C(=O)[C@@H](NC(=O)Cc3ccc(C)cc3)[C@H]2SC1 | 1.75 (≈ 4.55 µM) | >100 | 
49 | CC1=C(c2nc(C)no2)N2C(=O)[C@@H](NC(=O)Cc3ccccc3)[C@H]2SC1 | 1.61 (≈ 4.35 µM) | >100 | 
50 | CC1=C(c2nc(C)no2)N2C(=O)[C@@H](NC(=O)OCC(C)(C)C)[C@H]2SC1 | 1.03 (≈ 2.81 µM) | >100 | 
51 | CCCOC(=O)C1=C(C)CS[C@@H]2[C@H](NC(=O)[C@H](N)c3ccccc3)C(=O)N12 | 15.46 (≈ 39.7 µM) | >100 | 
